From PubChem BioAssay
This is a sample that favours compounds with a hit; in the whole collection about 3.7% have one here.
KCNQ1 inh = human KCNQ1 channel inhibition; CHO-K1 KCNQ1, FluxOR thallium flux fluorescence; active compounds read high; B-score at 10 µM; 310,000 compounds, 1.3% hits;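 active means compounds whose thallium flux B-score, printed positive for inhibition, exceeds three library SD while starting fluorescence stays within three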;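 further: channel opened by potassium depolarization with thallium stimulus after 20 min compound exposure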
Kir21 block = inhibitors of mouse Kir2.1 inward-rectifier potassium channel. P35561. HEK293-Kir2.1, FluxOR thallium flux fluorescence; active compounds read low. AID 1672. 310,000 compounds, 0.85% hits. B-score at 10 µM;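 active means fluorescence ratio B-score at or below minus 3 SD of library scores, with starting-brightness B-score within 2 SD, cut at about -4.2 in these data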;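 further: channel flux triggered by added potassium and thallium sulfate stimulus; B-score of peak minus minimum fluorescence over baseline after thallium stimulus; more negative B-score means stronger Kir2.1 block with less thallium influx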
KCNK3 block = human KCNK3 channel inhibition, primary screen. O14649. CHO-KCNK3 thallium flux, FluxOR fluorescence; active compounds read low. B-score at 10 µM. 340,000 compounds, 0.84% hits. AID 602410;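 active means B-score under library mean minus 4 SD, starting fluorescence ratio at most library mean plus 5 SD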;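 further: more negative B-score means stronger inhibition of thallium flux through KCNK3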
hERG rescue = shields human hERG channel from block by proarrhythmic agents. Q12809. activation (rescue from dofetilide block), less the hit threshold, % at 10 µM. 310,000 compounds, 0.51% hits. AID 1511. CHO-hERG, FluxOR thallium flux, dofetilide IC70 present;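 active means activation above the mean of controls blocked by dofetilide plus 5 SD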;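 further: thallium influx through hERG after potassium depolarization seen as dye fluorescence rise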
KCNQ1 pot = potentiators or activators of human KCNQ1 potassium channel; P51787; CHO-K1 KCNQ1, thallium flux FluxOR fluorescence; active compounds read high; B-score at 10 µM; 310,000 compounds, 0.35% hits; AID 2648;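 active means fluorescence ratio B-score, a plate-corrected score, at least three library SD, with initial intensity B-score within 5 SD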
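Assay system: CHO-K1 cells stably expressing KCNQ1; Medium: assay buffer with matched DMSO; Also added: K+/Tl+ depolarizing stimulus; Dosing: single dose; Timing: dye 90 min, compound 20 min, room temperature; Measured by: kinetic FluxOR thallium fluorescence, 10-s 1-Hz baseline, 110-s post-stimulus read; Read-out: peak-minus-minimum fluorescence over initial fluorescence, negative-control normalized, B-scored.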
KCNK9 inh = human KCNK9 channel inhibition; HEK293 KCNK9, FluxOR thallium flux fluorescence; active compounds read low; B-score at 10 µM; Q9NPC2; AID 488922; 310,000 compounds, 1.2% hits;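 active means ratio B-score over 3 SD below the library mean, with starting fluorescence within 5 SD of its mean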;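 further: negative B-score means less thallium flux so channel inhibition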
Target sequence (Q9NPC2 whole entry, looked up): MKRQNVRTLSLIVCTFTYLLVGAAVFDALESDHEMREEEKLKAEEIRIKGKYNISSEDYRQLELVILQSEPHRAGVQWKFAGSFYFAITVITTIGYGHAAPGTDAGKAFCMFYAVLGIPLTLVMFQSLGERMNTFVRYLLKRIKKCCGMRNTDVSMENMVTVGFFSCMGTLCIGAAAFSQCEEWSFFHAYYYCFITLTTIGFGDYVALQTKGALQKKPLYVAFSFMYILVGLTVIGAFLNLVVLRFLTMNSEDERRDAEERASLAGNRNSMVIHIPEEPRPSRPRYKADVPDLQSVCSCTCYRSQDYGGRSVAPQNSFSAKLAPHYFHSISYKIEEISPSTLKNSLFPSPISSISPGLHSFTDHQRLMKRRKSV
KCNK9 block conf = human KCNK9 inhibitor confirmation; shares compounds with KCNK9 inh; HEK293 KCNK9 cells, FluxOR thallium flux fluorescence; inhibition, % at 10 µM; 4,900 compounds, 43% hits;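 active means thallium signal inhibited by more than 5 SD of the compound-free buffer control wells, on both duplicate plates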;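 further: 0% = assay buffer control wells without compound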
Kir21 sel = selectivity of KCNK9 modulators against mouse Kir2.1; 4,900 compounds, 4% hits; shares compounds with KCNK9 inh; AID 492993; Kir2.1 cells, FluxOR thallium flux fluorescence; inhibition, % at 10 µM;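 active means thallium signal drop more than 5 SD beyond the mean of the no-compound control wells, seen in both duplicate plates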;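 further: signal is fluorescence rise after thallium addition divided by baseline fluorescence; plate controls were assay buffer only for no effect and full block by chlorpromazine control for full effect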
KCNK9 uninduced = non-induced cell nonspecific activity of KCNK9 modulators; shares compounds with KCNK9 inh; 4,900 compounds, 40% hits; non-induced KCNK9-HEK293, FluxOR thallium flux; inhibition, % at 10 µM;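 active means thallium signal drop beyond 5 SD of the untreated control mean, on both duplicate plates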;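 further: plate controls were buffer only IC0 wells for no effect and SID17386958 at its maximal inhibitory level for full effect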
* = called active by the depositor.

How did Cc1ccc(CSc2nnc(CCCCCNC(=O)OC(C)(C)C)o2)cc1 do in these assays?
KCNQ1 inh: inactive; Kir21 block: -3.07; KCNK3 block: inactive; hERG rescue: -8.5; KCNQ1 pot: inactive; KCNK9 inh: inactive

What do the screens show for `O=C(C1CCCN(S(=O)(=O)c2cc(Cl)ccc2Cl)C1)N1CCCC1` (stereo not given)?
KCNQ1 inh: inactive; Kir21 block: 0.2; KCNK3 block: inactive; hERG rescue: -13.5; KCNQ1 pot: inactive; KCNK9 inh: inactive

What do the screens show for `COc1ccc(C(=O)NCc2nnc(SCC(=O)N3CCCC3)o2)cc1`?
KCNQ1 inh: inactive; Kir21 block: 0.85; KCNK3 block: inactive; hERG rescue: -1.1; KCNQ1 pot: inactive; KCNK9 inh: inactive

Results for CSc1ccc(CN2CCC(N3CC(C)OC(C)C3)CC2)cc1 (stereo not given) ?
KCNQ1 inh: inactive; Kir21 block: 0.33; KCNK3 block: inactive; hERG rescue: -7.3; KCNQ1 pot: inactive; KCNK9 inh: inactive

What do the screens show for `CCOc1cc(CNc2ccc3c(c2)OCCO3)cc(Br)c1OCC`?
KCNQ1 inh: inactive; Kir21 block: 0.97; KCNK3 block: inactive; hERG rescue: -6.6; KCNQ1 pot: inactive; KCNK9 inh: inactive; KCNK9 block conf: inactive; Kir21 sel: inactive; KCNK9 uninduced: inactive

How did Cc1ccc(Cl)cc1N1CCN(C(c2cccnc2)c2nnnn2C2CCCCC2)CC1 (stereo not given) do in these assays?
KCNQ1 inh: inactive; Kir21 block: 0.02; KCNK3 block: -11*; hERG rescue: -7.0; KCNQ1 pot: inactive; KCNK9 inh: -12.7*; KCNK9 block conf: 37.0%*; Kir21 sel: inactive; KCNK9 uninduced: 44.0%*

How did Clc1cccc2sc(N3CCN(c4ccccc4)CC3)nc12 do in these assays?
KCNQ1 inh: inactive; Kir21 block: 0.01; KCNK3 block: inactive; hERG rescue: -18.8; KCNQ1 pot: inactive; KCNK9 inh: -14.4*; KCNK9 block conf: 35.5%*; Kir21 sel: inactive; KCNK9 uninduced: 36.5%*

How did Cc1cccc(N2CCN(S(=O)(=O)c3ccc(Cl)nc3)CC2C)c1 (stereo not given) do in these assays?
KCNK3 block: inactive

Results for Cc1cccc(CSCCNC(=O)COc2ccc(Cl)cc2)c1 ?
KCNQ1 inh: inactive; Kir21 block: 0.66; KCNK3 block: inactive; hERG rescue: -5.5; KCNQ1 pot: inactive; KCNK9 inh: inactive

Results for CCOC(=O)C1=C(CC)Nc2ccccc2N=C1NC(=O)c1oc2ccccc2c1C ?
KCNQ1 inh: inactive; Kir21 block: -0.04; KCNK3 block: inactive; hERG rescue: -34.2; KCNQ1 pot: inactive; KCNK9 inh: -11.1*; KCNK9 block conf: 35.0%*; Kir21 sel: inactive; KCNK9 uninduced: 27.0%*

Results for Cc1occc1C(=O)Nc1cccc(C(F)(F)F)c1 ?
KCNQ1 inh: inactive; Kir21 block: 0.03; KCNK3 block: inactive; hERG rescue: -13.9; KCNQ1 pot: inactive; KCNK9 inh: -9.32*; KCNK9 block conf: 48.0%*; Kir21 sel: inactive; KCNK9 uninduced: 24.5%*

What do the screens show for `Cc1ccc(-c2csc3ncnc(SCC(=O)NCC4CCCO4)c23)cc1` (stereo not given)?
KCNK3 block: inactive
